# Test results from the EternaBench riboswitch data.
# Tested on: MS2 coat protein
# Experiment: apparent Kd, MS2 coat protein; higher = weaker binding; RNA-MaP array; FMN 200 µM where present
# Summary of the method: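 Stalled E. coli RNA polymerase produced the designs on Illumina sequencing-chip clusters. SNAP-549-labelled MS2 coat protein was added from 0.7 or 1.5 nM, doubling to 3 µM, without and then with constant ligand, in 100 mM Tris-HCl pH 7.5, 80 mM KCl, 4 mM MgCl2, BSA, DTT, yeast tRNA and Tween-20. The apparent Kd is the median of filtered per-cluster fits of green signal normalised to red-channel RNA signal and control-cluster median Fmax.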
# [1] = designed as: ON switch for flavin mononucleotide, no ligand
# [2] = ligand present: flavin mononucleotide, designed as: ON switch for flavin mononucleotide
# [3] = designed as: OFF switch for flavin mononucleotide, no ligand
# [4] = ligand present: flavin mononucleotide, designed as: OFF switch for flavin mononucleotide
Sequence,apparent Kd [1] [µM],apparent Kd [2] [µM],apparent Kd [3] [µM],apparent Kd [4] [µM]
UUGGACGUCGUAGGAUAUGUAUGAUAUUCCUACAUGAGGAUCACCCAUGUUGACAUGGAAGAAGGACAGAAGGACGAUGUCCAU,0.0058,0.00456,–,–
CAGGACCUUGAGGAUAUGUGACGAUUAUCGUUCAUAGAAGGUAAGACAUGAGGAUCACCCAUGUCCUGGCAUAA,–,–,0.0151,0.0151
AAUUGACACGUAGGAUAUCGCUCUAUUUUAACACGAGAAGGACGUACAUGAGGAUCACCCAUGUUUAAUGGUGUAGAUAAGUUG,–,–,0.105,0.228
CCUGCACAUGAGGAUCACCCAUGUCAGGAUAUCUCGCCGCGAAGAGCAACACGGUAUUAGAGAAGGGACACGGG,–,–,0.0281,0.0365
CUCUAUCAUGUAGGAUAUGCGUGGCGAAGCUAUGCAGAAGGACAUGAGGAUCACCCAUGUCUUUCUGUCUGCGGACGGACAGGG,–,–,0.0331,0.0692
AUAAAGUGAGGAUAUGUAAAAAUAACGAAAGUUAUAAAUAAACAGAAGGCACAUGAGGAUCACCCAUGUCCAAU,–,–,0.0268,0.0431
AGUCGGAGCGGAGGAUAUACAUGAGGAUCACCCAUGUAAUAAAGUGAAGCCUGGAAACAGGCAAUGUAGAAGGCUGCUCCGACA,–,–,0.011,0.0748
GGGAAACAUGAGGAUCACCCAUGUCAGGAUAUGAUACUAUGUACUUCGGUACAUAGUAUCAGAAGGGACAUCAU,–,–,0.0738,0.204
AAGUAGGUAGGAUAUACAUGGAUAUACAUUCAUGUGGACCUACAUGAGGAUCACCCAUGUAGAAGGACCUAAUA,–,–,0.0432,0.0416
GGAUGACAAAGUCAUCCAUUACGAACAUGAGGAUCACCCAUGUAGGAUAUGCUUCACAAAGUGAAGCAGAAGGACAUGUGUCUU,–,–,0.0302,0.154
UCCCGUGUGGAAGGAUAUAGGACGAGGUGGGACAUGAGGAUCACCCAUGUGCUAGAAGGUCCGCAGCCGAUUGGCUUUUACGUG,–,–,0.0092,0.0281
GUUGGGUGUCAUGUCGCACAUGAGGAUCACCCAUGUAGGAGGUAGGAUAUCCACGAGAAACAAGAGGAGAAGGGCCAUUAGCGU,–,–,0.0235,0.0292
AUCUCGUCAGGAUAUUGGAUUUGGAUUGAAAGGUUUAGGUUUAAGAAGGGACAUGAGGAUCACCCAUGUCUGGU,–,–,0.0218,0.0215
UAGAUGGGAGGAUAUACGUAGAUACAGAUUCGUGUAGUGCUACAUGAGGAUCACCCAUGUAGAAGGCCCGUCUU,–,–,0.0136,0.0229
CAUGUCCUCACAGGAUAUGCACCACUUUGUGGUGCAGAAGGGUGGUUACAUGAGGAUCACCCAUGUGGACAUGAUAUAUUUAAU,0.0937,1.15,–,–
AUAAUGUAAGGAUAUCAGUCGACUAGCUGCGGCUAGUCGACUGAGAAGGUACAUGAGGAUCACCCAUGUGUUCC,–,–,0.133,0.868
GGUACUCAAAGAGUACCAAUACGAACAUGAGGAUCACCCAUGUAGGAUAUGCUACUCAAAGAGUAGCAGAAGGAUAUGUGUCUA,–,–,0.0165,0.0175
CUCACGUUAGUAGGAUAUCCGACAUGAGGAUCACCCAUGUCACUACGCCUCAAGGGAAGGCGUAAGGAGAAGGGCUGAUAAAUA,0.254,0.156,–,–
GUAAUUAAGAGAGGAUAUUGACAUGAGGAUCACCCAUGUAUUUGGGAGUGUUCACUGAAUUCUUACGAGAAGGCUUUUAAAUAC,–,–,0.329,0.285
GCGUGGUUCUAGAAGGUGCUAGCGAUAAGCUAGCAAGGAUAUAGACAUGAGGAUCACCCAUGUCUAAGAGAAAUAGACACACGC,–,–,0.00456,0.00509
UUGUUAUAUGUAGGAUAUGCGUAUUAUUAUUAGGCAGAAGGACAUGAGGAUCACCCAUGUAUGUUGUUGUUAUAUAUUAUAUAU,–,–,0.0284,0.0296
GGAUAGGACAGAGGAUAUACGUGCUAGAGCUACUAGCAAAAUUUCCUCACAUGAGGAUCACCCAUGUAGAAGGCUGUCCUAUCG,–,–,0.0156,0.463
AACUAGCUAGGAUAUACAUGAGGAUCACCCAUGUAAAAAAAAAAAAAAAAAUUUUUAUGUAGAAGGAGCUAGUA,–,–,0.034,0.0412
AUACCUUAUGAGAAGGCGAUCAUGAAACAUGAUCGAGGAUAUCAUGUAAACAUGAGGAUCACCCAUGUAUGGGUAUUAUGGUAA,0.0265,0.0091,–,–
GGGUAACAUGAGGAUCACCCAUGUGAGGAUAUUCUAGGGAUGGAAGCUCGGCCGGCCAGGAGAAGGUACUAAAG,–,–,0.044,0.048
AUUAAACAUGAGGAUCACCCAUGUGAGGAUAUGCAAAAAAAAUUAUAUUAAAAAAAAAGCAGAAGGCACAUAUA,–,–,0.0547,0.0946
AAGAAGUCAGGAUAUCCAUGGCGGCACUUGCGUGGUGGCGUGGAGAAGGGACAUGAGGAUCACCCAUGUAAAGA,–,–,0.0513,0.0358
GAAUAACAUGAGGAUCACCCAUGUGAUUCGCAUGUAGGAUAUGGGCACGCGCCCGCGUGUCCAGAAGGACAGGCUA,0.154,0.13,–,–

Sequence,apparent Kd [1] [µM],apparent Kd [2] [µM],apparent Kd [3] [µM],apparent Kd [4] [µM]
CAGAGUUGGUAAGGAUAUCCCACAUUAUUCUGACCCGUGCAAGCUACAUGAGGAUCACCCAUGUGGGAGAAGGUGCGUUAAAGA,–,–,0.039,0.035
GUCAGCUCGUGAGGAUAUACAACACUGCUUCGGCAGUGUAUUAAUAUCACAUGAGGAUCACCCAUGUAGAAGGCACGAGCUGAU,–,–,0.00507,0.00581
UAACCGCAGCAGAAGGGACGUCGGGUGGACUAGUCAGGAUAUGCAUGCCGGCAUAGACAUGAGGAUCACCCAUGUACGAGUGGC,0.347,0.0876,–,–
GAAGCAUCCAAUAACAUGAGGAUCACCCAUGUCAAAAGACGGGAGGAUAUUGAUCUGAAGAAGAUCAAGAAGGCCUGGUGCUAA,0.0101,0.00735,–,–
GUAACGCUUGACAUGAGGAUCACCCAUGUUAGAUUGUUAUGUCAGGAUAUAGUCUAGAAACUAGACUAGAAGGGAUAUGUUGCU,0.0593,0.029,–,–
UCCGAGUGAGGAUAUUGGAGUUGGUGCACUGCACAUAGGGUUAAGAAGGCACAUGAGGAUCACCCAUGUUACGU,–,–,0.0413,0.0409
UAAAAGACUAGCAACUAACUCCACAUGAGGAUCACCCAUGUCUAGGAUAUGAGCAGCAAAGCUGCUUAGAAGGAGACGCUAGUC,–,–,0.00648,0.0061
UUAGAAAUGUUAGGAUAUUAAUAUUUUUUUAGUAUGAUCUACAUGAGGAUCACCCAUGUUAAUAUUAAGAAGGAACAUUUUAUU,–,–,0.0885,0.064
AACUAAGAAUUAAUGGUGACUGACAGAAGGCAAUAGAAUGAGACCGACAUGAGGAUCACCCAUGUUGAGGAUAUGUCUUGCUAC,–,–,0.00659,0.0072
GGAGAACAUGAGGAUCACCCAUGUGGAUGGGCGCUAGGAUAUGCGGGAGGGUGAAGAGAAGCAGAAGGAGUGGAUA,0.0776,0.0761,–,–
GUCAGCUCGUGAGGAUAUACAAUACUGCUUCGGCAGUGUAUUAAGAUCACAUGAGGAUCACCCAUGUAGAAGGCACGAGCUGAU,–,–,0.00788,0.0604
UCAGGCUUCGAGAAGGACAUGAGGAUCACCCAUGUGCGUGUGAAGCAGCCGUGAGGCUGCAUCAUGUAGGAUAUCGGAGUCUGA,–,–,0.0756,0.459
AUCAGUUCGUCAGGAUAUACGUCACUGCGUCAGCAGUGUGGUAAGAUCACAUGAGGAUCACCCAUGUAGAAGGGACGAGCUGAU,–,–,0.014,0.214
AGUGUGAGGCAGGAUAUGCUAUAUGUUCGUAAUGCAGAAGGGUCUACAUGAGGAUCACCCAUGUGUGCGGUUGA,–,–,0.183,0.523
GCUCUCGGAGGAUAUGUGCCGAGUGACAUGAGGAUCACCCAUGUAUUUCUCCUGUAAUCUACAGAAGGCCGAGGCG,–,–,0.161,0.0239
AUGGGUUAAGGAGGAUAUAGAGGGAGGAGUAGACAUGAGGAUCACCCAUGUAUUUAAUUAGUUUACUAGAAGGCUUGUGAUUGU,0.056,0.0757,–,–
GGUAAGAUGCAGAAGGUGUUAGCUAGAGCUACGACAUGAGGAUCACCCAUGUACUAGAAACAGUACAAGGAUAUGCAUCUUACU,0.0189,0.00653,–,–
AUAUCUCUGUAAGGAUAUAGAUGGUAUACGCCUCCGACAUGAGGAUCACCCAUGUUAUAUUUUGUCUAGAAGGUACAGUGUCGG,0.656,0.292,–,–
GGUGGGAGGUAGACUGGACGGGCAACAUGAGGAUCACCCAUGUAGGAUAUCGUGUGUGUCAACGACGAGAAGGGCGUAGGCGGA,–,–,0.0203,0.0171
CAUUUUGCCGAGGAUAUGGAGGAUGACACUCUACCAGAAGGUGGCACAUGAGGAUCACCCAUGUGGAGUUCGCG,–,–,0.0793,0.0927
AUGGUACAUGAGGAUCACCCAUGUCAGGAUAUCGGCUGUGACGUGAAAAGAGUGUUGGCGAGAAGGGACUGCAA,–,–,0.0397,0.0456
UUGGACGUCGUAGGAUAUGUAGGAUAUUCCUACAUGAGGAUCACCCAUGUUGACAUGGAAGAAGGACGGAAGGACGAUGUCCAU,0.899,0.0189,–,–
CGGCGGAAGCAGAAGGCAUGAACGGACAUGAGGAUCACCCAUGUUGGAAACUCAUGCCCGAAAGAUGAGGAUAUGCGUCCGGGU,–,–,0.0717,0.0185
UUAGAAUUGCAAGGAUAUCUAAUGUAGAUAGUAAGAGAAGGUGCUUGAUAGUUACAUGAGGAUCACCCAUGUAUUUGGGUUUAU,0.395,0.375,–,–
ACUAGAUGAGGAUAUGCAUAUUUUCGUGUUCUUCUAGAUUAACAUGAGGAUCACCCAUGUAGAAGGCGUCAUUU,–,–,0.0157,0.0184
GAAAACUGAGGAUAUACAUGAGGAUCACCCAUGUAGGUACGGCUUCUACAUUCGUCAUGUAGAAGGCAGUAUAA,–,–,0.0181,0.0157
UUCAUGUGAGGAUAUGCGGCGGCAGGUGGGCCUGUCGCUGAGCAGAAGGCACAUGAGGAUCACCCAUGUGCUCC,–,–,0.0343,0.0597
